ERp5 block = inhibitors of ERp5-driven insulin aggregation, primary screen, biochemical, turbidity, absorbance 650 nm, single point. inhibition, % at 9.99 µM. 90 min. 350,000 compounds, 0.05% hits. Protein disulfide-isomerase A6 (Homo sapiens), Q15084. AID 651711, 2012;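 active = mean replicate inhibition above about 25%, with every replicate also reaching it, limit read from the data, passing the limit was not always enough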
ERAP1 HTS inh = human ERAP1 aminopeptidase inhibitors, primary screen, biochemical, single point, plate reader. Endoplasmic reticulum aminopeptidase 1 (Homo sapiens), Q9NZ08. recombinant ERAP1, Leu-AMC fluorescence, 60 min. inhibition, % at 10.7 µM. 340,000 compounds, 0.15% hits;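 active = mean replicate inhibition of at least 30%, or all replicates individually reaching that 30% level; inactive = mean below 30% and not every replicate reaching it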
FGF22 binding = binders of human FGF22 protein, primary screen, FGF22 synaptogenesis inhibitor project, biophysical, thermal shift, single point. activity (Tm shift, normalised), % at 9.99 µM. recombinant FGF22 thermal shift, SYPRO orange fluorescence; percent of sucrose octasulfate shift, DMSO zero. 340,000 compounds, 1.5% hits. AID 651658, 2012;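 active = mean Tm shift, scaled 0 neutral to 100 positive control, at about 1.3% or above, every replicate too, limit read from the data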
Target sequence (Q9HCT0 whole entry, looked up): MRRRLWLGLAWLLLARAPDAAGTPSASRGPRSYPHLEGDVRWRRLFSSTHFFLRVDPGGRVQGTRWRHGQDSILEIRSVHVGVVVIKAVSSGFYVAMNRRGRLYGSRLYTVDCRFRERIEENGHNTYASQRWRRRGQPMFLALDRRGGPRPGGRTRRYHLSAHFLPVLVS
S100A4 inh HTS = inhibitors of S100A4-myosin IIA peptide binding, primary screen, biochemical, fluorescence polarization, TAMRA-MyoIIA peptide; Protein S100-A4 (Homo sapiens), P26447; inhibition, % at 10.7 µM; 360,000 compounds, 0.14% hits; AID 652163, 2013;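 active = mean inhibition of at least 70% across replicates, with every replicate also reaching that level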
Target sequence (P26447 whole entry, looked up): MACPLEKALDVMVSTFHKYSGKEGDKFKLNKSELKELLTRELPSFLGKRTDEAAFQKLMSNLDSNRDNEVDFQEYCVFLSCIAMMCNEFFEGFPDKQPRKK
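Material: S100A4 monomer protein | Medium: HEPES pH 7.2 with CaCl2, KCl, NaCl, DTT, Triton | Reagent: Labelled myosin peptide probe, 5 nM | Doses: One dose per compound | Times: 5 min incubation before reading | Benchmarks: Neutral control DMSO, positive control TFP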
PDI inh = inhibitors of human PDI, primary screen, biochemical, turbidity, single point, plate reader | Protein disulfide-isomerase (Homo sapiens), P07237 | PDI insulin aggregation turbidity, A650, 90 min | inhibition, % at 10 µM | 350,000 compounds, 0.052% hits;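 active = mean inhibition across replicates of 30% or more, whatever share of single replicates reach that level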
Hits are given with their value. The entries come from a sample that favours hits as a whole.

O=C(NCc1ccc2c(c1)OCO2)c1cc(-c2ccccn2)nc2ccccc12 was read as ERp5 block inactive, ERAP1 HTS inh inactive, FGF22 binding inactive, S100A4 inh HTS inactive and PDI inh inactive.
Cc1ccc(NC(=S)N(Cc2ccc(Br)cc2)Cc2ccc(C(=O)O)cc2)cc1C was read as ERp5 block inactive, ERAP1 HTS inh inactive, FGF22 binding 43, S100A4 inh HTS inactive and PDI inh inactive.
`Cc1ccccc1NC(=O)CCC(=O)N/N=C/c1ccc(F)cc1` gave ERp5 block inactive, ERAP1 HTS inh inactive, FGF22 binding 43.0, S100A4 inh HTS inactive and PDI inh inactive.
`COc1cccc(/C=C/C(=O)OCC(=O)NC2CC2)c1OC` gave ERp5 block inactive, ERAP1 HTS inh inactive, FGF22 binding inactive, S100A4 inh HTS inactive and PDI inh inactive.
O=C(C[C@@H]1CC[C@@H](NC(=O)CC2CC2)[C@H](CO)O1)NCc1ccc(Cl)cc1 was read as ERp5 block inactive, ERAP1 HTS inh inactive, FGF22 binding inactive and S100A4 inh HTS 135.
Cc1noc(C)c1S(=O)(=O)N(C)C[C@H]1Oc2ccc(NC(=O)C3CC3)cc2CC(=O)N([C@@H](C)CO)C[C@@H]1C was read as ERp5 block inactive, ERAP1 HTS inh inactive, FGF22 binding inactive and S100A4 inh HTS inactive.
`O=C1N=c2ccccc2=C1c1sc(NS(=O)(=O)c2ccccc2)nc1O` gave ERp5 block inactive, ERAP1 HTS inh inactive, FGF22 binding inactive, S100A4 inh HTS inactive and PDI inh inactive.
`C[C@@H]1CN([C@H](C)CO)C(=O)c2cc(NC(=O)c3ccccc3)ccc2O[C@@H](C)CCCCO[C@@H]1CN(C)C(=O)c1ccccc1` gave FGF22 binding 1.4.
Screening CCN(CC(=O)N1CCOCC1)S(=O)(=O)c1cc(Cl)ccc1Cl returned ERp5 block inactive, ERAP1 HTS inh inactive, FGF22 binding inactive, S100A4 inh HTS inactive and PDI inh inactive.
`CCCNC(=O)N1C[C@H](O)COC[C@@H]2O[C@H](CC(=O)N[C@H]3CCN(Cc4ccccc4)C3)CC[C@H]21` gave ERp5 block inactive, ERAP1 HTS inh inactive, FGF22 binding inactive and S100A4 inh HTS 87.
`CCOc1ccc2nc(NC(=O)CSc3nc(SC)ns3)sc2c1` gave ERp5 block inactive, ERAP1 HTS inh inactive, FGF22 binding 1.7, S100A4 inh HTS inactive and PDI inh inactive.
For c1ccc2nc(SCc3cn4ccccc4n3)cnc2c1 the results were ERp5 block inactive, ERAP1 HTS inh inactive, FGF22 binding 43.1, S100A4 inh HTS inactive and PDI inh inactive.
For CC(C)(C)Nc1nc2cc([N+](=O)[O-])ccc2o1 the results were ERp5 block inactive, FGF22 binding inactive, S100A4 inh HTS inactive and PDI inh inactive.
`Cc1nn(Cc2ccccc2)c(C)c1/C=N/NC(=O)c1cccnc1` gave ERp5 block inactive, ERAP1 HTS inh inactive, FGF22 binding inactive, S100A4 inh HTS inactive and PDI inh inactive.
For CC1=NOC(=O)/C1=C\c1ccc(-c2ccc(Br)cc2)o1 the results were ERp5 block inactive, ERAP1 HTS inh inactive, S100A4 inh HTS inactive and PDI inh inactive.
For COc1ccc(N2C(=O)CSC2c2ccncc2)cc1 (configuration not stated) the results were PDI inh inactive.
CCOc1cccc2sc(N(CCCN(C)C)C(=O)c3ccc(S(=O)(=O)N(C)c4ccccc4)cc3)nc12 was read as ERp5 block inactive, ERAP1 HTS inh inactive, FGF22 binding 43.5, S100A4 inh HTS inactive and PDI inh inactive.
`N#Cc1ccc(-c2ccc([C@@H]3[C@@H](CO)N4C(=O)CN(C(=O)C5CC5)C[C@H]34)cc2)cc1` gave ERp5 block inactive, ERAP1 HTS inh inactive and S100A4 inh HTS 83.
For CO[C@@H](CN(C)S(=O)(=O)c1ccc(F)cc1)[C@@H](C)CN(Cc1ccccc1Cl)[C@@H](C)CO the results were ERp5 block inactive, ERAP1 HTS inh inactive, FGF22 binding inactive and S100A4 inh HTS inactive.

Compound activity deposited in PubChem by Broad Institute.
